Data reported in ChEMBL document CHEMBL3627693, “Novel aminotetrazole derivatives as selective STAT3 non-peptide inhibitors” (Eur J Med Chem, 2015).
Activity calls are given as the source filed them. The rule behind the calls is not given here.

What was measured:
[1] = biological target: T1, Signal transducer and activator of transcription 3 (Homo sapiens, UniProt P40763); experiment: Inhibition of STAT3 (unknown origin) expressed in Oncostatin M induced human HeLa cells at 50 uM incubated for 1 hr by luciferase reporter gene assay; assay type: cell-based
T1 sequence (P40763 whole entry): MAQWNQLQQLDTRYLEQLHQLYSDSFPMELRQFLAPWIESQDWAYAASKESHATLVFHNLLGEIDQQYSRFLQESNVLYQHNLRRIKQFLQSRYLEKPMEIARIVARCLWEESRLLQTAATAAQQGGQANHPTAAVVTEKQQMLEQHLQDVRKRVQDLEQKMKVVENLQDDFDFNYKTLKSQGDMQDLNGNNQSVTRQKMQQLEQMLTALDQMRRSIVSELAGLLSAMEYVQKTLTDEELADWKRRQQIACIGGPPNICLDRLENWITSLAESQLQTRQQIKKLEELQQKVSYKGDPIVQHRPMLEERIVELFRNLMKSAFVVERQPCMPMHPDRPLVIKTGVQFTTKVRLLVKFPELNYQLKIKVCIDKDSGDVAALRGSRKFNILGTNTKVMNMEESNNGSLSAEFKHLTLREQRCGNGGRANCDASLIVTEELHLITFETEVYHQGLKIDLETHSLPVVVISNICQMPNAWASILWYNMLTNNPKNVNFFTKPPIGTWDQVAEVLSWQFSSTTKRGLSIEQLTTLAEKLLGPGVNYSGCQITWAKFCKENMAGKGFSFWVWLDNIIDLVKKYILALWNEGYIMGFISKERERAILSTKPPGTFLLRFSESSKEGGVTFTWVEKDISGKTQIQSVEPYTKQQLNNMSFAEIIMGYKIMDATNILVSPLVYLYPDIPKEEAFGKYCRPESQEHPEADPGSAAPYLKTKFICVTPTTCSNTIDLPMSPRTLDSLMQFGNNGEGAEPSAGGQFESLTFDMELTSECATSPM

[2] = biological target: T2, Signal transducer and activator of transcription 1-alpha/beta (Homo sapiens) (UniProt P42224); experiment: Inhibition of STAT1 (unknown origin) expressed in IFN-gamma induced human HeLa cells at 50 uM incubated for 1 hr by luciferase reporter gene assay; assay type: cell-based
T2 sequence (whole entry): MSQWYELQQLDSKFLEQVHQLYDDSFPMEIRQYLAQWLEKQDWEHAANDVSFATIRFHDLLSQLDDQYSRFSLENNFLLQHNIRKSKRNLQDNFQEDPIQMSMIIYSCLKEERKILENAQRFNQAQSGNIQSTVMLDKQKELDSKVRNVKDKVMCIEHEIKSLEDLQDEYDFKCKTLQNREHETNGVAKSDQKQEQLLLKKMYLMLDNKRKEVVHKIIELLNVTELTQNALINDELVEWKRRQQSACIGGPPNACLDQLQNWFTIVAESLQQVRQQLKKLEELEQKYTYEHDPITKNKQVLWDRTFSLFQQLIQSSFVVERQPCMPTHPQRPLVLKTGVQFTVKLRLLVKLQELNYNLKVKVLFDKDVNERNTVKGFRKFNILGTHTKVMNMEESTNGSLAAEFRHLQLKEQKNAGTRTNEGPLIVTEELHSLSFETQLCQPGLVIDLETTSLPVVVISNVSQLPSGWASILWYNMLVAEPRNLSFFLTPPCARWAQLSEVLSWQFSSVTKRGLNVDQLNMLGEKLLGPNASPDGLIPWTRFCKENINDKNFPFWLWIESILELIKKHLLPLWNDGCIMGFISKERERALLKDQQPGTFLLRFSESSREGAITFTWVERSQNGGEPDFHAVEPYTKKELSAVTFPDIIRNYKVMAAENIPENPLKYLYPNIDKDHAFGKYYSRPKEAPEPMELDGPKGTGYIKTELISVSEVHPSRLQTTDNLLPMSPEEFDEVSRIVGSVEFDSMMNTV

[3] = biological target: T1, Signal transducer and activator of transcription 3; experiment: Displacement of fluorescent peptide 5-FAM-G(pTyr)LPQTV-CONH2 from GST-tagged full-length human STAT3 preincubated for 60 mins followed by fluorescent peptide addition measured after 30 mins by fluorescence polarization assay
How it was run: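 Full-length GST-STAT3 (100 nM) preincubated 60 min at room temperature with compound at various concentrations or vehicle, in 50 mM NaCl, 10 mM Hepes pH 7.5, 1 mM EDTA, 0.01% Triton X-100, 2 mM DTT. Labelled peptide then added to 10 nM final, 30 min room temperature. FP read with excitation 480, emission 535 (P and S pol).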

[4] = biological target: T2, Signal transducer and activator of transcription 1-alpha/beta (Homo sapiens); experiment: Displacement of fluorescent peptide 5-FAM-G(pTyr)YIKTE- CONH2 from GST-tagged human STAT1b preincubated for 60 mins followed by fluorescent peptide addition measured after 30 mins by fluorescence polarization assay
How it was run: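 GST-tagged human STAT1b preincubated 60 min at room temperature with compound at various concentrations or vehicle in 50 mM NaCl, 10 mM Hepes pH 7.5, 1 mM EDTA, 0.01% Triton X-100, 2 mM DTT. Labelled peptide added to 10 nM final, 30 min room temperature. Fluorescence polarization read with excitation 480, emission 535.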

[5] = system: HeLa; experiment: Cytotoxicity against human HeLa cells at 50 uM; assay type: cell-based

Row | inhibition [1] | inhibition [2] | Activity [3] | Activity [4] | SMILES | Activity [5]
1 | 54.7% | 46% | – | – | COc1cc(CN(CC(=O)O)Cc2cc(Cl)c(OCc3ccc(C)cc3)c(OC)c2)cc(Cl)c1OCc1ccc(C)cc1 | –
2 | 11.9% | 0% | – | – | COc1cc(CNc2nn[nH]n2)cc(Cl)c1OCc1ccc(C(C)(C)C)cc1 | –
3 | 82.7% | 72.9% | – | – | CCCCCCCCCOc1cc(COc2c(Cl)cc(CNc3nn[nH]n3)cc2OC)ccc1[N+](=O)[O-] | –
4 | 40.1% | 9.2% | Active | – | COc1cc(CNc2nn[nH]n2)cc(Cl)c1OCc1cccc([N+](=O)[O-])c1 | –
5 | 31% | 1.1% | – | – | COc1cc(CNc2nn[nH]n2)cc(Cl)c1OCc1ccccc1[N+](=O)[O-] | –
6 | 51.1% | 11.7% | – | – | COc1cc(CNc2nn[nH]n2)cc(Cl)c1OCc1ccc(OC(F)(F)F)cc1 | –
7 | Active | – | – | – | O=C(O)c1ccc(NC(=O)C2CC(=O)N(CCc3ccccc3)/C(=N/c3ccccc3)S2)cc1 (centres undefined) | –
8 | 48.5% | 11.5% | – | – | COc1cc(CNc2nn[nH]n2)cc(Cl)c1OCc1ccc(C(F)(F)F)cc1 | –
9 | 66.4% | 43.6% | – | – | COc1cc(CO)cc(Cl)c1OCc1ccc([N+](=O)[O-])cc1 | –
10 | 8.2% | 0% | – | – | COc1cc(CNc2nn[nH]n2)cc(Cl)c1OCc1cccc(-c2ccccc2)c1 | –
11 | 37.6% | 4.4% | – | – | COc1cc(CNc2nn[nH]n2)cc(Cl)c1OCc1ccc(Cl)cc1 | –
12 | 19.6% | 16.5% | – | – | COc1c(OCc2ccc([N+](=O)[O-])cc2)c(Cl)cc(CNc2nn[nH]n2)c1[N+](=O)[O-] | –
13 | 71% | 13.1% | – | – | C[C@@H]1CC(=O)c2c(ccc3c2C(=O)c2cccc(O)c2C3=O)C1 | –
14 | 58.8% | 11.8% | – | – | COc1cc(CNc2nn[nH]n2)cc(Br)c1OCc1ccc(C)cc1 | –
15 | 49.2% | 0% | – | – | COC(=O)c1cccc(COc2c(Cl)cc(CNc3nn[nH]n3)cc2OC)c1 | –
16 | 20.4% | 34.8% | – | – | CCOc1cc(CNc2nn[nH]n2)cc(Cl)c1OCc1ccc([N+](=O)[O-])cc1 | –
17 | 36% | 6.4% | – | – | COc1cc(CNc2nn[nH]n2)cc([N+](=O)[O-])c1OCc1ccc([N+](=O)[O-])cc1 | –
18 | 91.8% | 48.8% | Active | Active | COc1cc(CNC#N)cc(Cl)c1OCc1ccc([N+](=O)[O-])cc1 | –
19 | 50.2% | 10.8% | inactive | Active | COc1cc(NC#N)cc(Cl)c1OCc1ccc(C)cc1 | –
20 | Active | – | – | – | COc1cc(CNc2nn[nH]n2)ccc1OCc1c(Cl)cccc1Cl | –
21 | 25.3% | 0.6% | – | – | O=[N+]([O-])c1ccc(COc2c(O)cc(CNc3nn[nH]n3)cc2Cl)cc1 | –
22 | 77% | 72.7% | – | – | CCc1cc2c(cc1COc1c(Cl)cc(CNc3nn[nH]n3)cc1OC)C(C)(C)CCC2(C)C | –
23 | 20.4% | 0% | – | – | COc1ccc([N+](=O)[O-])cc1COc1c(Cl)cc(CNc2nn[nH]n2)cc1OC | –
24 | 40.1% | – | – | – | COc1cc(CNc2nn[nH]n2)cc(Cl)c1OCc1ccc([N+](=O)[O-])cc1[N+](=O)[O-] | –
25 | 43% | 0% | – | – | COc1cc(CNc2nn[nH]n2)ccc1OCc1ccc(C)cc1 | –
26 | 4.1% | 0% | – | – | COc1cc(CNc2nn[nH]n2)cc(Cl)c1OCc1ccc(OC2CCOCC2)cc1 | –
27 | 26.9% | 11.1% | – | – | Clc1cc(CNc2nn[nH]n2)cc(OCCCc2ccccc2)c1OCc1ccccc1 | –

The remaining lines, values behind:

Row | SMILES | inhibition [1] | inhibition [2] | Activity [3] | Activity [4] | Activity [5]
28 | COC(=O)c1ccc(COc2c(Cl)cc(CNc3nn[nH]n3)cc2OC)cc1 | 51.5% | 0% | – | – | –
29 | COc1cc(CNCC(=O)O)cc(Cl)c1OCc1ccc([N+](=O)[O-])cc1 | 15.3% | 13.1% | – | Active | –
30 | COc1cc(CNc2nn[nH]n2)cc(Cl)c1OCc1cccc(C(=O)O)c1 | 36.9% | 10% | – | – | –
31 | COc1cc(CNc2nn[nH]n2)cc(Cl)c1OCc1ccc(-n2nc(C)cc2C)cc1 | 2.6% | 13.9% | – | – | –
32 | COc1cc(CNc2nn[nH]n2)cc(I)c1OCc1ccc([N+](=O)[O-])cc1 | 52.1% | 0% | – | – | –
33 | Brc1cc2c(cc1COc1ccc(-c3nn[nH]n3)cc1)OCO2 | Active | – | – | – | Toxic
34 | COc1cc(CC(C(=O)O)c2nn[nH]n2)cc(Cl)c1OCc1ccc(C)cc1 (centres undefined) | 40.2% | 12.9% | – | – | –
35 | COc1cc(CNc2nn[nH]n2)cc(Cl)c1OCc1cccc(C(N)=O)c1 | 15.9% | 15% | – | – | –
36 | CC1CCc2c(sc3ncn(Cc4ccc(C(=O)O)cc4)c(=O)c23)C1 (centres undefined) | Active | – | – | – | –
37 | CCCOc1cc(COc2c(Cl)cc(CNc3nn[nH]n3)cc2OC)ccc1[N+](=O)[O-] | 38.3% | 2.8% | – | – | –
38 | COc1cc(CNc2nn[nH]n2)cc(OC)c1OCc1ccc([N+](=O)[O-])cc1 | 45.1% | 19.2% | – | – | –
39 | COc1cc(CCc2nn[nH]n2)cc(Cl)c1OCc1ccc(C)cc1 | 32.8% | 0% | – | – | –
40 | COc1cc(CNc2nn[nH]n2)cc(Cl)c1OCc1ccc(C#N)cc1 | 37.4% | 13.2% | – | – | –
41 | CCCCCCOc1cc(COc2c(Cl)cc(CNc3nn[nH]n3)cc2OC)ccc1[N+](=O)[O-] | 60.1% | 59.3% | – | – | –
42 | COc1cc(CC(C(=O)O)C(=O)O)cc(Cl)c1OCc1ccc(C)cc1 | 14.8% | 24.5% | – | – | –
43 | COc1cc(CNc2nn[nH]n2)cc(Cl)c1OCc1ccc(-c2csc(C)n2)cc1 | 0% | 0% | – | – | –
44 | COc1cc(CN2C(=O)c3ccccc3C2=O)cc(Cl)c1OCc1ccc([N+](=O)[O-])cc1 | 95.9% | 44.5% | – | – | –
45 | COc1cc(C=O)cc(Cl)c1OCc1ccc(C)cc1 | 52.4% | 31.4% | Active | Active | –

Row | SMILES | inhibition [1] | inhibition [2] | Activity [3] | Activity [4] | Activity [5]
46 | COc1cc(CNc2nn[nH]n2)cc(I)c1OCc1ccc(C)cc1 | 62.7% | 16.5% | – | – | –
47 | COc1cc(CNc2nn[nH]n2)cc(Cl)c1OCc1ccc(F)cc1 | 50.7% | 1.2% | – | – | –
48 | CCOc1cc(CNc2nn[nH]n2)cc(I)c1OCc1ccc([N+](=O)[O-])cc1 | 32.4% | 15.1% | – | – | –
49 | COc1cc(CNc2nn[nH]n2)cc(Cl)c1OCc1ccc(C(=O)O)cc1 | 41.1% | 12.9% | – | – | –
50 | COc1cc(CNc2nn[nH]n2)cc(Cl)c1OCc1ccc(SC)cc1 | 0% | 9.7% | – | – | –
51 | COc1cc(CNc2nn[nH]n2)cc(Cl)c1OC(C)c1ccccc1 (centres undefined) | 0% | 0% | – | – | –
52 | CC(C)COC(=O)CN1C(=O)S/C(=C\c2ccc(C(=O)O)cc2)C1=O | Active | – | – | – | –
53 | C=CCN1C(=O)C(CC(=O)Nc2ccc(C(=O)O)cc2)S/C1=N/c1cccc(Cl)c1 (centres undefined) | Active | – | – | – | –
54 | COC(=O)Cc1c(C)c2ccc(OCc3nn[nH]n3)cc2oc1=O | Active | – | – | – | –
55 | COc1cc(CNc2nn[nH]n2)cc(Cl)c1OCc1ccc(C)cc1 | 53.9% | 11.1% | Active | inactive | –
56 | COc1cc(C=O)cc(Cl)c1OCc1ccc([N+](=O)[O-])cc1 | 66.4% | 62.3% | Active | Active | –
57 | COc1cc(CNc2nn[nH]n2)cc(Cl)c1OCc1ccc(C(N)=O)cc1 | 25.7% | 9.5% | – | – | –
58 | COc1cc(CC(c2nn[nH]n2)c2nn[nH]n2)cc(Cl)c1OCc1ccc(C)cc1 | 38.6% | 17.7% | – | – | –
59 | COc1cc(CNc2nn[nH]n2)cc(Cl)c1OCc1cccc(COc2ccccc2)c1 | 0.7% | 0% | – | – | –
60 | COc1cc(CNc2nn[nH]n2)cc(Cl)c1OCc1ccc(-c2nccs2)cc1 | 0% | 0% | – | – | –
61 | Oc1cc(CNc2nn[nH]n2)cc(Cl)c1OCc1ccccc1 | 30.8% | 20.4% | – | – | –
62 | COc1cc(CNc2nn[nH]n2)cc(Br)c1OCc1ccc([N+](=O)[O-])cc1 | 48% | 0% | – | – | –
